The values below come from ChEMBL document CHEMBL3817747 (J Med Chem, 2016).

Molecules are shown by their SMILES.

The subject of this test is Influenza A virus. The test can be described thus: Antiviral activity against oseltamivir-resistant Influenza A virus A/WSN/1933(H1N1) infected in MDCK cells assessed as protection against virus-induced cytopathic effect after 48 hrs by CellTiter 96 AQueous Non-Radioactive cell proliferation assay. The class given is functional, organism-based. The procedure, abridged:
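Virus stock (100 TCID50, TCID50 set by serial dilution on MDCK and Reed–Müench) mixed 1:1 with inhibitor at varied concentrations, then used to infect MDCK cells (1 × 10^5 cells/mL) grown in DMEM with 10% FBS. Incubated 48 h, 37 °C, 5% CO2. CPE read by MTS-type reagent, 15 min, A490. EC50 from curve fit of % CPE vs concentration; mean ± SD of three experiments.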
Background: Damage to the host cells serves as the signal in cytopathic effect assays.
Usually EC50 stands for the midpoint of the concentration-response curve. With `CCCCCCOP(=O)(O)[C@H]1C[C@@H](NC(=N)N)[C@H]([C@@H](NC(C)=O)C(CC)CC)[C@@H]1O`, the EC50 came out at 18.6 nM.

For `CCOP(=O)(O)[C@@H]1C[C@@H]([C@@H](NC(C)=O)C(CC)CC)[C@H](NC(=N)N)C1`, the EC50 came out at 88.7 nM.

`CCCCCCOP(=O)(O)C1=C[C@@H]([C@@H](NC(C)=O)C(CC)CC)[C@H](NC(=N)N)C1`: the EC50 is 18.5 nM. On to `CCC(CC)O[C@@H]1C=C(C(=O)O)C[C@H](N)[C@H]1NC(C)=O` [OSELTAMIVIR CARBOXYLATE], for which the EC50 came out at 5.5 nM. For the molecule `CCCCCCOP(=O)(O)[C@@H]1C[C@@H]([C@@H](NC(C)=O)C(CC)CC)[C@H](NC(=N)N)C1`, the EC50 stood at 43.2 nM. `CCC(CC)[C@H](NC(C)=O)[C@@H]1[C@H](O)[C@@H](P(=O)(O)O)C[C@H]1NC(=N)N`: the EC50 came out at 260 nM. With `CCC(CC)[C@H](NC(C)=O)[C@@H]1C=C(P(=O)(O)O)C[C@H]1NC(=N)N`, the EC50 was determined as 50.3 nM. In the case of `CCC(CC)[C@H](NC(C)=O)[C@@H]1[C@H](O)[C@@H](C(=O)O)C[C@H]1NC(=N)N` [PERAMIVIR ANHYDROUS], the half-maximal effective concentration (EC50) was found to be 1.5 nM. To `CCOP(=O)(O)[C@H]1C[C@@H](NC(=N)N)[C@H]([C@@H](NC(C)=O)C(CC)CC)[C@@H]1O` belongs 66.5 nM; to `CCOP(=O)(O)C1=C[C@@H]([C@@H](NC(C)=O)C(CC)CC)[C@H](NC(=N)N)C1`, 19.1 nM; to `CCC(CC)[C@H](NC(C)=O)[C@@H]1C[C@@H](P(=O)(O)O)C[C@H]1NC(=N)N`, 343 nM.

On to `CC(=O)N[C@H]1[C@H]([C@H](O)[C@H](O)CO)OC(C(=O)O)=C[C@@H]1NC(=N)N` [ZANAMIVIR], for which the EC50 amounted to 16.3 nM.
